Source: ChEMBL document CHEMBL5724801, “EUbOPEN Chemogenomics Library - Multiplex” (2024)
Values joined by “and” are separate entries in the source; they are usually repeats but may differ in a detail not shown here. Identical values can stand only once.

system: Fibroblast; assay: Multiplex assay against human fibroblast; type: toxicity, cell-based; conditions: 12 h, 1 µM, compound concentration 1 uM
Outline: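 At seeding, live cells were stained with Hoechst33342, BioTracker Green Microtubule Cytoskeleton Dye, MitoTracker Red and Annexin V Alexa Fluor 680. After compound addition they were imaged on a CQ1 microscope at 37°C and 5% CO2, and CellPathfinder machine-learning gating sorted them into Hoechst high-intensity objects or normal cells, with normal cells further split into healthy, pyknosed or fragmented nuclei and pyknosed cells into mitotic or apoptotic. Tubulin, mitochondrial-mass and membrane-permeability phenotypes are given as per cents of cells with healthy nuclei.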

SMILES | Population Fragmented Nuclei (%) | Population Healthy Nuclei (%) | Population Hoechst High Intensity Objects (%) | Population Membrane Permeable-Phenotype (%) | Population Mitochondria Different-Phenotype (%) | Population Mitotic Cells (%) | Population Normal (%) | Population Pyknosed Nuclei (%) | Population Tubulin-Different-Phenotype (%) | Total Cell Count
COCCNc1cc(NC(=O)N2CCCc3cc(CN4CCOCC4=O)c(C=O)nc32)ncc1C#N | 9.19% and 4.72% | 62.7% and 77.36% | 0 | 4.31% and 4.27% | 4.31% and 6.71% | 92.31% and 76.32% | 100 | 28.11% and 17.92% | 12.07% and 18.29% | 185 and 212
O=C(Nc1cc(C(F)(F)F)cc(C(F)(F)F)c1)c1cc(Cl)ccc1O [IMD-0354] | 11.69% and 4.09% | 56.49% and 77.78% | 0 | 4.6% and 8.27% | 6.9% and 2.26% | 93.88% and 87.1% | 100 | 31.82% and 18.13% | 8.05% and 22.56% | 154 and 171

same assay, conditions: 12 h, 1 µM, compound concentration 1 uM

SMILES | Population Apoptotic (%)
O=C(Nc1cc(C(F)(F)F)cc(C(F)(F)F)c1)c1cc(Cl)ccc1O [IMD-0354] | 6.12% and 12.9%

same assay, conditions: 12 h, 10 µM, compound concentration 10 uM

SMILES | Population Apoptotic (%) | Population Fragmented Nuclei (%) | Population Healthy Nuclei (%) | Population Hoechst High Intensity Objects (%) | Population Membrane Permeable-Phenotype (%) | Population Mitochondria Different-Phenotype (%) | Population Mitotic Cells (%) | Population Normal (%) | Population Pyknosed Nuclei (%) | Population Tubulin-Different-Phenotype (%)
COCCNc1cc(NC(=O)N2CCCc3cc(CN4CCOCC4=O)c(C=O)nc32)ncc1C#N | 11.11% and 16.67% | 13.02% and 4.35% | 54.17% and 72.83% | 0% and 0.54% | 9.62% and 8.21% | 20.19% and 13.43% | 88.89% and 83.33% | 100% and 99.46% | 32.81% and 22.83% | 43.27% and 48.51%
O=C(Nc1cc(C(F)(F)F)cc(C(F)(F)F)c1)c1cc(Cl)ccc1O [IMD-0354] | 0% and 6.33% | 23.45% and 22.08% | 49.56% and 45% | 0% | 3.57% and 2.78% | 0% and 6.48% | 100% and 93.67% | 100% | 26.99% and 32.92% | 

same assay, conditions: 12 h, 10 µM, compound concentration 10 uM

SMILES | Total Cell Count
COCCNc1cc(NC(=O)N2CCCc3cc(CN4CCOCC4=O)c(C=O)nc32)ncc1C#N | 192 and 185
O=C(Nc1cc(C(F)(F)F)cc(C(F)(F)F)c1)c1cc(Cl)ccc1O [IMD-0354] | 226 and 240

same assay, conditions: 24 h, 1 µM, compound concentration 1 uM

SMILES | Population Fragmented Nuclei (%) | Population Healthy Nuclei (%) | Population Hoechst High Intensity Objects (%) | Population Membrane Permeable-Phenotype (%) | Population Mitochondria Different-Phenotype (%) | Population Mitotic Cells (%) | Population Normal (%) | Population Pyknosed Nuclei (%) | Population Tubulin-Different-Phenotype (%) | Total Cell Count
COCCNc1cc(NC(=O)N2CCCc3cc(CN4CCOCC4=O)c(C=O)nc32)ncc1C#N | 7.46% and 3.69% | 72.64% and 83.41% | 0 | 4.79% and 2.76% | 2.05% and 5.52% | 95% and 78.57% | 100 | 19.9% and 12.9% | 10.27% and 12.15% | 201 and 217
O=C(Nc1cc(C(F)(F)F)cc(C(F)(F)F)c1)c1cc(Cl)ccc1O [IMD-0354] | 10.5% and 2.76% | 59.12% and 70.17% | 0 | 8.41% and 8.66% | 2.8% and 0.79% | 90.91% and 83.67% | 100 | 30.39% and 27.07% | 14.02% and 25.2% | 181

same assay, conditions: 24 h, 1 µM, compound concentration 1 uM

SMILES | Population Apoptotic (%)
O=C(Nc1cc(C(F)(F)F)cc(C(F)(F)F)c1)c1cc(Cl)ccc1O [IMD-0354] | 9.09% and 16.33%

same assay, conditions: 24 h, 10 µM, compound concentration 10 uM

SMILES | Population Apoptotic (%) | Population Fragmented Nuclei (%) | Population Healthy Nuclei (%) | Population Hoechst High Intensity Objects (%) | Population Membrane Permeable-Phenotype (%) | Population Mitochondria Different-Phenotype (%) | Population Mitotic Cells (%) | Population Normal (%) | Population Pyknosed Nuclei (%) | Population Tubulin-Different-Phenotype (%)
COCCNc1cc(NC(=O)N2CCCc3cc(CN4CCOCC4=O)c(C=O)nc32)ncc1C#N | 26.32% and 30% | 10.14% and 8.42% | 71.5% and 70.53% | 0 | 12.84% and 7.46% | 15.54% and 15.67% | 73.68% and 70% | 100 | 18.36% and 21.05% | 43.24% and 50.75%
O=C(Nc1cc(C(F)(F)F)cc(C(F)(F)F)c1)c1cc(Cl)ccc1O [IMD-0354] | 7.58% and 18.81% | 25.35% and 26.19% | 44.24% and 33.73% | 0 |  | 0% and 1.18% | 92.42% and 81.19% | 100 | 30.41% and 40.08% | 

same assay, conditions: 24 h, 10 µM, compound concentration 10 uM

SMILES | Total Cell Count
COCCNc1cc(NC(=O)N2CCCc3cc(CN4CCOCC4=O)c(C=O)nc32)ncc1C#N | 207 and 190
O=C(Nc1cc(C(F)(F)F)cc(C(F)(F)F)c1)c1cc(Cl)ccc1O [IMD-0354] | 217 and 252

same assay, conditions: 48 h, 1 µM, compound concentration 1 uM

SMILES | Population Apoptotic (%) | Population Fragmented Nuclei (%) | Population Healthy Nuclei (%) | Population Hoechst High Intensity Objects (%) | Population Membrane Permeable-Phenotype (%) | Population Mitochondria Different-Phenotype (%) | Population Mitotic Cells (%) | Population Normal (%) | Population Pyknosed Nuclei (%) | Population Tubulin-Different-Phenotype (%)
COCCNc1cc(NC(=O)N2CCCc3cc(CN4CCOCC4=O)c(C=O)nc32)ncc1C#N | 15.38% and 26.32% | 7.73% and 4.91% | 86.7% and 86.61% | 0 | 1.49% and 2.58% | 7.92% and 1.03% | 84.62% and 73.68% | 100 | 5.58% and 8.48% | 5.45% and 12.89%
O=C(Nc1cc(C(F)(F)F)cc(C(F)(F)F)c1)c1cc(Cl)ccc1O [IMD-0354] | 7.14% and 17.65% | 19.1% and 8.99% | 49.44% and 71.91% | 0 | 5.68% and 16.41% | 9.09% and 0% | 92.86% and 82.35% | 100 | 31.46% and 19.1% | 18.18% and 32.03%

same assay, conditions: 48 h, 1 µM, compound concentration 1 uM

SMILES | Total Cell Count
COCCNc1cc(NC(=O)N2CCCc3cc(CN4CCOCC4=O)c(C=O)nc32)ncc1C#N | 233 and 224
O=C(Nc1cc(C(F)(F)F)cc(C(F)(F)F)c1)c1cc(Cl)ccc1O [IMD-0354] | 178

same assay, conditions: 48 h, 10 µM, compound concentration 10 uM

SMILES | Population Apoptotic (%) | Population Fragmented Nuclei (%) | Population Healthy Nuclei (%) | Population Hoechst High Intensity Objects (%) | Population Membrane Permeable-Phenotype (%) | Population Mitotic Cells (%) | Population Normal (%) | Population Pyknosed Nuclei (%) | Population Tubulin-Different-Phenotype (%) | Total Cell Count
COCCNc1cc(NC(=O)N2CCCc3cc(CN4CCOCC4=O)c(C=O)nc32)ncc1C#N | 25% and 38.46% | 13.64% and 8.2% | 79.09% and 84.7% | 0 | 4.02% and 7.74% | 75% and 61.54% | 100 | 7.27% and 7.1% | 24.71% and 43.87% | 220 and 183
O=C(Nc1cc(C(F)(F)F)cc(C(F)(F)F)c1)c1cc(Cl)ccc1O [IMD-0354] | 32.47% and 70.37% | 33.5% | 28% and 39.5% | 0 | 17.86% and 22.78% | 67.53% and 29.63% | 100 | 38.5% and 27% | 26.79% and 75.95% | 200

same assay, conditions: 48 h, 10 µM, compound concentration 10 uM

SMILES | Population Mitochondria Different-Phenotype (%)
O=C(Nc1cc(C(F)(F)F)cc(C(F)(F)F)c1)c1cc(Cl)ccc1O [IMD-0354] | 1.79% and 2.53%
